Compound activity (PubChem)
Vif inh: HIV Vif inhibition; HEK293T cells, Vif self-association by quenched fluorescence, imaging, 24 h; actives 0.35% (n = 340,000); AID 602346; inhibition, % at 7.49 µM; in the data active = inhibition above about 50%, passing the limit was not always enough; inconclusive = no clear call, values can overlap the other calls; inactive = below about 31%
PGC1a acetyl inh: PGC1a acetylation modulation, inhibitor mode; actives 0.17% (n = 350,000); U2OS PGC1a acetylation, AlphaScreen anti-acetyl-lysine; with virally co-expressed GCN5 acetyltransferase; inhibition, % at 15.6 µM;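 active = every replicate shows inhibition of at least 40%; inconclusive = mean inhibition at least 40% but some replicate below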;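 also: 0% = neutral control wells and 100% = positive control wells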
FGF22 binding: binders of recombinant human FGF22 by thermal shift; Q9HCT0; SYPRO orange fluorescence; percent of sucrose octasulfate shift, DMSO zero; activity (Tm shift, normalised), % at 9.99 µM; actives 1.5% (n = 340,000); AID 651658;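 active = mean Tm shift, scaled 0 neutral to 100 positive control, at about 1.3% or above, every replicate too, limit read from the data; inconclusive = no clear call, values can overlap the other calls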
Target sequence (Q9HCT0 whole entry, looked up): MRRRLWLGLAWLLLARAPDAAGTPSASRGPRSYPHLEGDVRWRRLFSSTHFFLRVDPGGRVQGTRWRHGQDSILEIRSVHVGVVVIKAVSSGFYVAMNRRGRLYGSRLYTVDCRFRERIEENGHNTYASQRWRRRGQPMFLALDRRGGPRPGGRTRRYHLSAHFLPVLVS
Ecoli rRNA inh: selective bacterial rRNA inhibition in E. coli. E. coli WT GFP vs humanized-ribosome RFP mutants, fluorescence, 24 h; active compounds read low; DMSO median 0, no signal -100. GFP signal change (wild-type ribosome), % (no concentration beside the values). actives 1.6% (n = 350,000);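 active = significant combined selectivity score with lowered wild-type GFP, culture density cut under 30%, mutant RFP and density less affected; inactive = any of these conditions unmet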
Cneo AK release: causes C. neoformans cell lysis; lysis activity, % at 15 µM; adenylate kinase release luminescence, 4 h; normalised: neutral wells 0, clomiphene wells 100; actives 0.2% (n = 360,000);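 active = mean lysis activity across replicates of at least 80%, whatever share of replicates individually reach that level; inactive = mean lysis activity below 80%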
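read-out = cell lysis signal | test system = log-phase Cryptococcus neoformans yeast cells | input = cells at 5 × 10^6 per mL | medium = fresh YPD growth medium | signal = luminescent adenylate kinase detection reagent | timing = 4 h at 37 °C static, read 1 h later | dosing = single dose | controls = Clomiphene as positive lysis control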
PglD inh: inhibitors of Campylobacter jejuni PglD acetyltransferase. purified PglD enzyme, DTNB colorimetric CoA detection. inhibition, % at 12.5 µM. actives 0.098% (n = 360,000). AID 602405; in the data active = inhibition above about 16%, passing the limit was not always enough; inconclusive = no clear call, values can overlap the other calls
HepG2 tox: HepG2 cell cytotoxicity. shares compounds with Ecoli rRNA inh. HepG2 viability, ATP luminescence, 72 h. activity change, negative = cytotoxicity, unspecified at 26 µM. 30 tested, under 10 active. AID 743480;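 active = compounds whose fitted half-maximal signal-loss concentration is at most twice their highest valid dose; inconclusive = flat curve with 30 to 70% signal loss, or poor fit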
AID977621: growth inhibition of wild-type GFP E. coli, dose response, H69 mutant RFP, cherry-pick; 1,900 tested, under 10 active; activity change, negative = inhibition at 50 µM; E. coli wild-type GFP strain growth, fluorescence, 24 h; shares compounds with Ecoli rRNA inh; AID 977621;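 active = Wild-type ribosome reporter drop at least double the humanized mutant ribosome reporter drop, growth loss under a set limit; inconclusive = no clear call, values can overlap the other calls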;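 also: wild-type GFP and H69 mutant RFP strains grown together 50/50 in each well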
AID977628: growth of wild-type and h24-humanized E. coli strains – h24 mutant RFP vs wild-type GFP, cherry-pick, dose response; 1,900 tested, under 10 active; AID 977628; E. coli WT GFP strain growth, fluorescence, 24 h; activity change, negative = inhibition at 50 µM; shares compounds with Ecoli rRNA inh;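 active = compound lowering the normal-ribosome reporter at least twice as much as the humanized-ribosome reporter, growth loss under a set limit; inconclusive = no clear call, values can overlap the other calls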;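 also: wild-type GFP and h24 humanized RFP strains co-cultured 1 to 1 per well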
* hit, by the source's call; ? = inconclusive; . = no result given. The list is not random: actives were taken first. Their share in the collection is about 2.9%.

SMILES	Vif inh	PGC1a acetyl inh	FGF22 binding	Ecoli rRNA inh	Cneo AK release	PglD inh	AID977621	AID977628	others
COc1ccc([C@H]2C[C@H](O)C[C@@H](CCn3cc(-c4ccccc4)nn3)O2)cc1	.	.	0	-22*	.	.	.	-7
CCOC(=O)N1CCC(N(CCCOC)C(=O)Nc2ccc(CC)cc2)CC1	-6	7	.	-1	13	-6	.	.
O=S1(=O)N[C@@H](Cc2ccccc2)COc2cc(N3CCC[C@H]3CO)ccc21	.	.	0	-16*	.	.	.	-8.9
Cc1ccc(NC(=O)COC(=O)CCNS(=O)(=O)c2c(Cl)cccc2Cl)cc1	-11	-12	1	-14*	0	-2	3.4	-8.1
Cc1cccc(NC(=O)c2sc3nc(-c4ccccc4)cn3c2C)n1	-8	2	0	-18*	1	-1	-12	.
CO[C@@H]1CN(C)C(=O)c2ccc(NS(=O)(=O)c3ccccc3F)cc2OC[C@@H](C)NC[C@H]1C	.	3	0	.	-2	1	.	.
COCC#Cc1ccc2c(c1)O[C@@H](CN(C)C(=O)c1ccccc1)[C@H](C)CN([C@H](C)CO)S2(=O)=O	.	-4	-1	-3	0	1	.	.
Cc1ccc(S(=O)(=O)Nc2ccc3c(c2)CC(=O)N([C@@H](C)CO)C[C@H](C)[C@@H](CN(C)S(=O)(=O)c2ccc(Cl)cc2)O3)cc1	.	-15	1	1	-4	0	.	.
Cc1cc(Br)cn2c(Cc3cccc(Cl)c3)c(-c3ccco3)nc12	.	.	0	-21*	.	.	4.2	-3.1
COc1ccc(NC(=O)CCS(=O)(=O)c2ccccc2Cl)cc1S(=O)(=O)Nc1ccc(Cl)cc1	-3	.	0	-19*	.	.	-7.7	.
CSc1cccc(NC(=O)CCc2ccccc2)c1	2	34	.	-29*	.	.	0.12	-5.2
C[C@H]1CCCCO[C@H](CN(C)C(=O)CCCN(C)C)[C@@H](C)CN([C@@H](C)CO)C(=O)c2cc(NC(=O)CCC(F)(F)F)ccc2O1	.	28	-1	0	45	-2	.	.
O=C(NC1CCCC(C(F)(F)F)C1)c1ccc([N+](=O)[O-])o1 (configuration not stated)	-2	.	0	-24*	0	9	.	?
CCOc1cc(NC(=S)NCCCN2CCOCC2)c(OCC)cc1NC(=O)c1cccc(C)c1	11	.	0	12	.	.	.	.
COc1ccc2c3c(n(C)c2c1)[C@H](CO)N(C(=O)C1CCCC1)CC31CCN(C(=O)CN(C)C)CC1	.	.	0	0	.	.	.	.
O=C(NC1CCS(=O)(=O)C1)c1cccc(S(=O)(=O)N2CCCCCC2)c1 (configuration not stated)	0	-3	0	7	.	.	.	.
COc1ccc(NS(=O)(=O)c2ccc3oc(=O)ccc3c2)cc1	-1	-8	0	-1	-1	10	.	.
COC(=O)c1c(NC(=O)CCC(=O)O)sc(Cc2ccccc2)c1C	-8	-7	0	-38*	0	8	.	.	HepG2 tox=13
O=C(Cc1c(F)cccc1Cl)N(Cc1ccccc1)c1ccccn1	-3	-2	0	-21*	.	.	5	-5.9
C[C@H](CO)N1C[C@H](C)[C@@H](CN(C)Cc2ccncc2)Oc2ccc(NS(=O)(=O)c3ccccc3)cc2CC1=O	.	-4	0	-7	0	0	.	.
C[C@@H]1CN([C@@H](C)CO)C(=O)c2cc(NC(=O)C3CC3)ccc2O[C@H]1CN(C)C(=O)Nc1ccc(C(F)(F)F)cc1	.	-2	0	-29*	7	-2	-18	-13
COc1cccc(-c2cnc3c(c2)C(=O)N([C@H](C)CO)C[C@@H](C)[C@H](CN(C)Cc2ccc(C(=O)O)cc2)O3)c1	.	14	0	4	1	1	.	.
COCCOC(=O)N1C(=O)[C@@]2(c3cc(C#CCNC(N)=O)ccc31)[C@H](c1ccccc1OCCO)N1[C@H](c3ccccc3)[C@H](c3ccccc3)OC(=O)[C@H]1[C@@H]2C(N)=O	.	-11	1	.	-14	1	.	.
